Consider 32 compounds from ChEMBL document CHEMBL4145591, “Phenotypic Screening To Discover Novel Chemical Series as Efficient Antihemorrhagic Agents” (ACS Med Chem Lett, 2018).

One series concerns the target Stromelysin-2 (Homo sapiens, UniProt P09238). Description: Inhibition of MMP10 (unknown origin) using fluorescently-labeled substrate measured every min for 1 min.
The next series addresses Stromelysin-1 (Homo sapiens, UniProt P08254). Description: Inhibition of MMP3 (unknown origin) using fluorescently-labeled substrate measured every min for 1 min.
Series [1] can be described thus: Cytotoxicity against human THLE2 cells assessed as decrease in cell viability after 72 hrs by luminescence assay. The series is classed as cell-based. The following applies: THLE-2 cells, read-out: LC50. The essentials: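 Healthy human hepatic THLE-2 line; compounds incubated with cells for 72 hours, then viability measured. Cytotoxicity reported as LC50.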
For series [2], the target named is Matrix metalloproteinase-14 (Homo sapiens) (UniProt P50281). Briefly: Inhibition of recombinant human MMP14 at 10 uM after 60 mins by fluorescence assay.
Series [3] concerns the target T1, Matrilysin (Homo sapiens) (UniProt P09237).
T1 sequence (whole entry): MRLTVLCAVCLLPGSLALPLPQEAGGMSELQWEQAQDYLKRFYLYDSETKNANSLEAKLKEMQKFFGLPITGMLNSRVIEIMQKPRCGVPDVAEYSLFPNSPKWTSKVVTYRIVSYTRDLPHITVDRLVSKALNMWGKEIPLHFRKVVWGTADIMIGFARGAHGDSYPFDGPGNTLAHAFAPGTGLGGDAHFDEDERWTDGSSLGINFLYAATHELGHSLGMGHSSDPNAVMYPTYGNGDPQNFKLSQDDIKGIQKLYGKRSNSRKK
Briefly: Inhibition of recombinant human MMP7 at 10 uM after 45 mins by fluorescence assay.

The nature of series [4]: Solubility of the compound in saline solution at 10 mM. Particulars: buffer, 10000 µM. The class given is physicochemical.
Series [5] has as its system Mus musculus. Briefly: Antifibrinolytic activity in tPA-induced C57Bl6 mouse hyperfibrinolytic tail bleeding model assessed as bleeding time at 1 mg/kg, iv administered for 5 mins post tPA challenge for 5 mins measured up to 30 mins by spectrophotometric method (reference value: 29.28 +/- 0.4 min). The class given is functional.
A short description of series [6]: Therapeutic index, ratio of LC50 for human THLE2 cells to EC50 for antifibrinolytic activity in human whole blood. The series is classed as toxicity. The procedure, abridged: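 THLE-2 healthy hepatic cells were exposed to compound for 72 hours and cell viability was read to give LC50. Antifibrinolytic EC50 came from thromboelastography in triplicate or duplicate. The index is LC50 relative to EC50, expressed in log units.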

Series [7] concerns the target Tissue-type plasminogen activator (Homo sapiens) (UniProt P00750). Description: Effect on tPA (unknown origin) activity at 0.01 to 10 uM incubated for 15 mins.
The species entered for series [8] is Mus musculus. Briefly: Potency index, ratio of bleeding time for tranexamic acid to bleeding time for test compound in tPA-induced C57Bl6 mouse hyperfibrinolytic tail bleeding model. The series is classed as functional.
The target of series [9] is Prothrombin (Homo sapiens) (UniProt P00734). Description: Effect on human plasma thrombin activity at 0.01 to 10 uM using S2238 as substrate incubated for 15 mins followed by substrate addition measured after 30 mins.
The next series is filed under the species Homo sapiens. Description: Effect on plasminogen/tPA (unknown origin) activity assessed as plasmin generation at 0.01 to 10 uM using S2251 as substrate incubated for 15 mins followed by substrate addition measured after 30 mins.

The source made the active and inactive calls. The rule behind the calls is not given here.

Stromelysin-1, sequence (P08254 whole entry): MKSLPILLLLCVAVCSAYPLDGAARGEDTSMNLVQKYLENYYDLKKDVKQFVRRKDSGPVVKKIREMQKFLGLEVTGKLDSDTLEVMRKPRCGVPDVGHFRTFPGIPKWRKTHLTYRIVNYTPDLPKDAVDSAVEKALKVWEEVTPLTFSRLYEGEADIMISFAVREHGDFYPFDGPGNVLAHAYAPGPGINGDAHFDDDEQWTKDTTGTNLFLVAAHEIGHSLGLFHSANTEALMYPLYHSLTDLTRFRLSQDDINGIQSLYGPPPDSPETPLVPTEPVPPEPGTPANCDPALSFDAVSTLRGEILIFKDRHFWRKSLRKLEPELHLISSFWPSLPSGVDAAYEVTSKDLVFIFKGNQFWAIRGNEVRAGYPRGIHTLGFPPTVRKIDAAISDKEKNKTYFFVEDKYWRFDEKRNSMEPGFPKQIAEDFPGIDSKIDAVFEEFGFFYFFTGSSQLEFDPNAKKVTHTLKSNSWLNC
Stromelysin-2, sequence (P09238 whole entry): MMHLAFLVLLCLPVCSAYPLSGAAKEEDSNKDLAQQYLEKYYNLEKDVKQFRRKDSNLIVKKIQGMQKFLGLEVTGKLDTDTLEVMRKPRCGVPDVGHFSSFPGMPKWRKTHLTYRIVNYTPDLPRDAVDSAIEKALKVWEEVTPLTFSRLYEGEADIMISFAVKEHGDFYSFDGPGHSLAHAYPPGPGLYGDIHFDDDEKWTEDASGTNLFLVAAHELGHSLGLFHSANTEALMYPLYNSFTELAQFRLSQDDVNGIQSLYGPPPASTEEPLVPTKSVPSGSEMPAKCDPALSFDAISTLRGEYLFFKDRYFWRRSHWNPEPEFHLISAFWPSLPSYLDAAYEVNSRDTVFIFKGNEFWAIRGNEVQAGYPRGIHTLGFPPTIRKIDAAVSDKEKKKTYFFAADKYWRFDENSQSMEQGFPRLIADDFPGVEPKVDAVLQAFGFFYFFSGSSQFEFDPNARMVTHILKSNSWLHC
Tissue-type plasminogen activator (Homo sapiens), sequence (P00750 36-562 limits assumed): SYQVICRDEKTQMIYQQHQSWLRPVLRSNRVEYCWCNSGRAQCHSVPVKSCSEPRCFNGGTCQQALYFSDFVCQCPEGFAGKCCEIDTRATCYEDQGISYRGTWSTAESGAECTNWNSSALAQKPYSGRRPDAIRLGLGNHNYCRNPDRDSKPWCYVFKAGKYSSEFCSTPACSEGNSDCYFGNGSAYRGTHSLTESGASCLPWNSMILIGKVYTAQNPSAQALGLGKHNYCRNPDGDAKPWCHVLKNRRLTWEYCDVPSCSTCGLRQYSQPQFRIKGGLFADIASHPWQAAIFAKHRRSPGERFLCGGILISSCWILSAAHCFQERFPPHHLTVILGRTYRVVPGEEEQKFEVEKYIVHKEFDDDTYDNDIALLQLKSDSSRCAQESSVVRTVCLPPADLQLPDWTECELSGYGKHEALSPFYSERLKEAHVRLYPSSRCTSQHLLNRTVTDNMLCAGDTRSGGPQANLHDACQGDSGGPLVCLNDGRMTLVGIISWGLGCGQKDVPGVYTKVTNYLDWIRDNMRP

As to `C#CCCCN1CCC2(CC1)CCC(C(=O)Nc1ccccc1N)(S(=O)(=O)c1ccc(C(=O)c3ccccc3)cc1)C2` (stereo not drawn), the IC50 on Stromelysin-2 and on Stromelysin-1 was greater than 10 µM each time. The CC50 at 72 h in [1] was determined as 43.5 µM. The inhibition entry in series [2] and in series [3] was “inactive” in each case.

As for `CNC(=O)NC(=O)C1(S(=O)(=O)c2ccc(Oc3ccc(OC)cc3)c(Cl)c2)CCC2(CCNCC2)C1` (stereo not drawn), the IC50 against Stromelysin-2 and against Stromelysin-1 was greater than 10 µM throughout.

In the case of `O=C(Nc1ccccn1)C1(S(=O)(=O)c2ccc(Oc3ccc(OC(F)(F)F)cc3)cc2)CCC2(CCNCC2)C1` (stereo not drawn), the IC50 against Stromelysin-2 and against Stromelysin-1 was greater than 10 µM each time.

As for `COc1ccc(S(=O)(=O)C2(C(=O)Nc3ccccc3N)CCC3(CCNCC3)C2)cc1Cl` (stereo not drawn), the IC50 at Stromelysin-2 and against Stromelysin-1 was greater than 10 µM throughout.

Take `COc1ccc(N)c(NC(=O)C2(S(=O)(=O)c3ccc(Oc4ccc(OC(F)(F)F)cc4)cc3)CCC3(CCNCC3)C2)c1` (stereo not drawn): the IC50 against Stromelysin-2 and against Stromelysin-1 was greater than 10 µM throughout.

Take `Nc1ccccc1NC(=O)C1(S(=O)(=O)c2ccc(NC3CCCCC3)cc2)CCC2(CCNCC2)C1` (stereo not drawn): the solubility result in series [4] is “Soluble”. For the same compound, the Time with Mus musculus [5] came out at 6.58 min. Further, the “log(ratio)” value in series [6] is listed as “>= 2.039”. For the same compound, the IC50 on Stromelysin-2 and against Stromelysin-1 was greater than 10 µM throughout. For the same compound, the CC50 at 72 h in series [1] stood at 43.8 µM.

In the case of `CCCN1CCC2(CC1)CCC(C(=O)Nc1ccccc1N)(S(=O)(=O)c1ccc(Oc3ccc(OC(F)(F)F)cc3)cc1)C2` (stereo not drawn), the result (in [7]; in [9]; in the series filed under Homo sapiens) was inactive. The Time with Mus musculus [5] was 3.61 min. In addition, the “log(ratio)” value in series [6] is given as “>= 0.993”. The “fold change (FC)” value in the series filed under Mus musculus [8] is recorded as 3. For the same compound, the IC50 against Stromelysin-2 and at Stromelysin-1 was greater than 10 µM each time. Also, the CC50 at 72 h in series [1] was determined as 3.94 µM. Further, the inhibition entry in [2] and in series [3] was “inactive” in each case.

On to `COC(=O)C1(S(=O)(=O)c2ccc(Oc3ccc(OC(F)(F)F)cc3)cc2)CCC2(CCNCC2)C1` (stereo not drawn), for which the IC50 against Stromelysin-2 and against Stromelysin-1 was greater than 10 µM each time.

As for `O=S(=O)(c1ccc(Oc2ccc(OC(F)(F)F)cc2)cc1)C1(CO)CCC2(CCNCC2)C1` (stereo not drawn), the IC50 against Stromelysin-2 and against Stromelysin-1 was greater than 10 µM each time.

Regarding `CNC(=O)NC(=O)C1(S(=O)(=O)c2ccc(OC)c(Cl)c2)CCC2(CCNCC2)C1` (stereo not drawn), the IC50 on Stromelysin-2 and on Stromelysin-1 was greater than 10 µM throughout.

`O=C(Oc1ccccc1)C1(S(=O)(=O)c2ccc(Oc3ccc(OC(F)(F)F)cc3)cc2)CCC2(CCNCC2)C1` (stereo not drawn): the “log(ratio)” value in series [6] is 0.637. Besides, the IC50 against Stromelysin-2 and on Stromelysin-1 was greater than 10 µM in each case. Moreover, the CC50 at 72 h in [1] is 3.9 µM.

As to `Nc1ccc(-c2ccccc2)cc1NC(=O)C1(S(=O)(=O)c2ccc(Oc3ccc(OC(F)(F)F)cc3)cc2)CCC2(CCNCC2)C1` (stereo not drawn), the “log(ratio)” value in series [6] is reported as “>= 0.946”. The IC50 at Stromelysin-2 and against Stromelysin-1 was greater than 10 µM in each case. For the same compound, the CC50 at 72 h in series [1] turned out to be 3.53 µM.

In the case of `O=C(Nc1ccccc1O)C1(S(=O)(=O)c2ccc(Oc3ccc(OC(F)(F)F)cc3)cc2)CCC2(CCNCC2)C1` (stereo not drawn), the IC50 against Stromelysin-2 and on Stromelysin-1 was greater than 10 µM in each case.

Take `Nc1ccccc1NC(=O)C1(S(=O)(=O)c2ccc(Oc3ccc(OC(F)(F)F)cc3)cc2)CCC2(CCNCC2)C1` (stereo not drawn): the “log(ratio)” value in [6] amounted to 0.904. Also, the IC50 against Stromelysin-2 and against Stromelysin-1 was greater than 10 µM each time. Moreover, the CC50 at 72 h in series [1] is 7.22 µM.

For `O=C(OCc1ccccc1)C1(S(=O)(=O)c2ccc(Oc3ccc(OC(F)(F)F)cc3)cc2)CCC2(CCNCC2)C1` (stereo not drawn), the IC50 against Stromelysin-2 and against Stromelysin-1 was greater than 10 µM throughout.

As for `CNC(=O)NC(=O)C1(S(=O)(=O)c2ccc(Oc3ccc(OC(F)(F)F)cc3)cc2)CCC2(CCNCC2)C1` (stereo not drawn), the solubility entry in series [4] is listed as “Soluble”. Also, the Time in the series on Mus musculus [5] was 20.24 min. The “log(ratio)” value in series [6] was “>= 1.607”. Moreover, the IC50 at Stromelysin-2 and against Stromelysin-1 was greater than 10 µM in each case. Also, the CC50 at 72 h in series [1] came to 16.2 µM.

Consider `Cc1ccc(-c2ccc(N)c(NC(=O)C3(S(=O)(=O)c4ccc(Oc5ccc(OC(F)(F)F)cc5)cc4)CCC4(CCNCC4)C3)c2)o1` (stereo not drawn), for which the IC50 against Stromelysin-2 and on Stromelysin-1 was greater than 10 µM throughout.

In the case of `CS(=O)(=O)NC(=O)C1(S(=O)(=O)c2ccc(Oc3ccc(OC(F)(F)F)cc3)cc2)CCC2(CCNCC2)C1` (stereo not drawn), the IC50 against Stromelysin-2 and on Stromelysin-1 was greater than 10 µM in each case.

Regarding `O=C(Nc1nccs1)C1(S(=O)(=O)c2ccc(Oc3ccc(OC(F)(F)F)cc3)cc2)CCC2(CCNCC2)C1` (stereo not drawn), the IC50 against Stromelysin-2 and against Stromelysin-1 was greater than 10 µM each time.

For `CN(C)S(=O)(=O)NC(=O)C1(S(=O)(=O)c2ccc(Oc3ccc(OC(F)(F)F)cc3)cc2)CCC2(CCNCC2)C1` (stereo not drawn), the IC50 at Stromelysin-2 and against Stromelysin-1 was greater than 10 µM in each case.

For the compound `CON(C)C(=O)C1(S(=O)(=O)c2ccc(Oc3ccc(OC(F)(F)F)cc3)cc2)CCC2(CCNCC2)C1` (stereo not drawn), the IC50 against Stromelysin-2 and on Stromelysin-1 was greater than 10 µM in each case.

As for `O=S(=O)(c1ccc(Oc2ccc(OC(F)(F)F)cc2)cc1)C1CCC2(CCNCC2)C1` (stereo not drawn), the IC50 against Stromelysin-2 and against Stromelysin-1 was greater than 10 µM in each case.

Turning to `CCCN1CCC2(CC1)CCC(C(=O)NC(=O)NC)(S(=O)(=O)c1ccc(Oc3ccc(OC(F)(F)F)cc3)cc1)C2` (stereo not drawn), the IC50 against Stromelysin-2 and against Stromelysin-1 was greater than 10 µM in each case.

With `O=C(O)C1(S(=O)(=O)c2ccc(Oc3ccc(OC(F)(F)F)cc3)cc2)CCC2(CCNCC2)C1` (stereo not drawn), the IC50 at Stromelysin-2 and against Stromelysin-1 was greater than 10 µM in each case.

As for `NC(=O)C1(S(=O)(=O)c2ccc(Oc3ccc(OC(F)(F)F)cc3)cc2)CCC2(CCNCC2)C1` (stereo not drawn), the half-maximal inhibitory concentration (IC50) at Stromelysin-2 and against Stromelysin-1 was greater than 10 µM each time.

Turning to `COc1ccc(Oc2ccc(S(=O)(=O)C3(C(=O)Nc4ccccc4N)CCC4(CCNCC4)C3)cc2Cl)cc1` (stereo not drawn), the IC50 on Stromelysin-2 and on Stromelysin-1 was greater than 10 µM throughout.

For `Nc1ccc(F)cc1NC(=O)C1(S(=O)(=O)c2ccc(Oc3ccc(OC(F)(F)F)cc3)cc2)CCC2(CCNCC2)C1` (stereo not drawn), the IC50 against Stromelysin-2 and against Stromelysin-1 was greater than 10 µM throughout.

With `O=C1CN(C(=O)C2(S(=O)(=O)c3ccc(Oc4ccc(OC(F)(F)F)cc4)cc3)CCC3(CCNCC3)C2)CCN1` (stereo not drawn), the IC50 on Stromelysin-2 and against Stromelysin-1 was greater than 10 µM throughout.

For the compound `Nc1ccccc1NC(=O)C1(S(=O)(=O)c2ccccc2NC2CCCCC2)CCC2(CCNCC2)C1` (stereo not drawn), the solubility entry in [4] was “Soluble”. Besides, the IC50 at Stromelysin-2 and against Stromelysin-1 was greater than 10 µM in each case.

As to `COc1ccc(S(=O)(=O)C2(C(=O)Nc3cc(-c4ccccc4)ccc3N)CCC3(CCNCC3)C2)cc1Cl` (stereo not drawn), the IC50 at Stromelysin-2 and on Stromelysin-1 was greater than 10 µM each time.

In the case of `Nc1ccc(-c2cccs2)cc1NC(=O)C1(S(=O)(=O)c2ccc(Oc3ccc(OC(F)(F)F)cc3)cc2)CCC2(CCNCC2)C1` (stereo not drawn), in [6], the “log(ratio)” value was found to be 0.493. For the same compound, the IC50 against Stromelysin-2 and at Stromelysin-1 was greater than 10 µM in each case. Moreover, the CC50 at 72 h in series [1] amounted to 2.8 µM.

Regarding `Nc1ccccc1NC(=O)C1(S(=O)(=O)c2ccc(Oc3ccc(OC(F)(F)F)cc3)c(Cl)c2)CCC2(CCNCC2)C1` (stereo not drawn), the IC50 on Stromelysin-2 and at Stromelysin-1 was greater than 10 µM in each case.
